Data reported in ChEMBL document CHEMBL1125107, “Cephalosporin 3'-quinolone esters with a dual mode of action” (J Med Chem, 1990).
Converted amounts (≈) assume the structure as drawn.

What was measured:
Assay type in all cases: functional
[1] = tested on: Streptococcus pneumoniae; assay: Minimum inhibitory concentration against Streptococcus pneumoniae 6301
Outline: (§1)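 Broth MIC determination: serial 2-fold dilutions in Mueller-Hinton broth by standard methodology; the lowest concentration inhibiting growth is reported as the MIC, in nmol/mL.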

[2] = tested on: Streptococcus pyogenes; assay: Minimum inhibitory concentration against Streptococcus pyogenes 4; outline: as §1
[3] = tested on: Staphylococcus aureus; assay: Minimum inhibitory concentration against Staphylococcus aureus 95 (Methicillin-resistant, high-level beta-lactamase producer)
Outline: (§2)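 Serial 2-fold broth dilution in Mueller-Hinton broth, run by standard methodology; read-out is the minimum inhibitory concentration (MIC).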

[4] = tested on: Pseudomonas aeruginosa; assay: Evaluated for the minimum inhibitory concentration against Pseudomonas aeruginosa ATCC 27853
Outline: (§3)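 MIC by serial 2-fold dilution in Mueller-Hinton broth; results given as minimum inhibitory concentrations (nmol/mL).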

[5] = tested on: Proteus vulgaris; assay: Minimum inhibitory concentration against Proteus vulgaris 1028 BC (Class Ic beta-lactamase overproducer); outline: as §1
[6] = tested on: Pseudomonas aeruginosa; assay: Evaluated for the minimum inhibitory concentration against Pseudomonas aeruginosa 18S/H ( Class Id beta-lactamase overproducer); outline: as §3
[7] = tested on: Pseudomonas aeruginosa; assay: Minimum inhibitory concentration against Pseudomonas aeruginosa ATCC 27853; outline: as §1
[8] = tested on: Proteus vulgaris; assay: Evaluated for the minimum inhibitory concentration against Proteus vulgaris 1028 BC (Class Ic beta-lactamase overproducer; outline: as §3
[9] = tested on: Pseudomonas aeruginosa; assay: Evaluated for the minimum inhibitory concentration against Pseudomonas aeruginosa 18S/H (Class Id beta-lactamase overproducer); outline: as §3
[10] = tested on: Staphylococcus aureus; assay: Evaluated for the minimum inhibitory concentration against Staphylococcus aureus 1059B ( inducible, high level beta-lactamase producer); outline: as §2
[11] = tested on: Micrococcus luteus; assay: Evaluated for in Vitro activity against Micrococcus luteus PCI; outline: as §3
[12] = tested on: Streptococcus pneumoniae; assay: Evaluated for in Vitro activity against Streptococcus pneumoniae 6301; outline: as §3
[13] = tested on: Escherichia coli; assay: Evaluated for in Vitro activity against Escherichia coli DC-O; outline: as §3
[14] = tested on: Staphylococcus aureus; assay: Evaluated for the minimum inhibitory concentration against Staphylococcus aureus 95 (Methicillin-resistant, high-level beta-lactamase producer); outline: as §2
[15] = tested on: Streptococcus pyogenes; assay: In vitro antibacterial activity was determined against Streptococcus pyogenes 4; outline: as §1
[16] = tested on: Streptococcus pneumoniae; assay: In vitro antibacterial activity was determined against Streptococcus pneumoniae 6301; outline: as §1
[17] = tested on: Proteus mirabilis; assay: In vitro antibacterial activity was determined against Proteus mirabilis 90; outline: as §3
[18] = tested on: Staphylococcus aureus; assay: In vitro antibacterial activity was determined against Staphylococcus aureus 1059B ( inducible, high level beta-lactamase producer); outline: as §1
[19] = tested on: Escherichia coli; assay: Evaluated for the in vivo activity in mice against Escherichia coli 257
[20] = tested on: Escherichia coli; assay: Evaluated for the minimum inhibitory concentration against Escherichia coli UB 1005; outline: as §3
[21] = tested on: Streptococcus pyogenes; assay: Evaluated for the in vivo activity in mice against streptococcus pyogenes 4
[22] = tested on: Staphylococcus aureus; assay: In vitro antibacterial activity was determined against Staphylococcus aureus ATCC 29213 (inducible, low level beta-lactamase producer); outline: as §2
[23] = tested on: Escherichia coli; assay: In vitro antibacterial activity was determined against Escherichia coli TEM-1 (TEM-1 (class IIIa) beta-lactamase producer); outline: as §3
[24] = tested on: Proteus vulgaris; assay: In vitro antibacterial activity was determined against Proteus vulgaris 1028 BC (Class Ic beta-lactamase overproducer; outline: as §3
[25] = tested on: Enterobacter cloacae; assay: In vitro antibacterial activity was determined against Enterobacter cloacae P99 (Class Ia beta-lactamase overproducer); outline: as §3
[26] = tested on: Enterococcus faecalis; assay: In vitro antibacterial activity was determined against Enterococcus faecalis ATCC 29212; outline: as §3
[27] = tested on: Citrobacter freundii; assay: In vitro antibacterial activity was determined against Citrobacter freundii BS-16; outline: as §3
[28] = tested on: Staphylococcus aureus; assay: In vitro antibacterial activity was determined against Staphylococcus aureus 95 (Methicillin-resistant, high-level beta-lactamase producer); outline: as §2
[29] = tested on: Serratia marcescens; assay: In vitro antibacterial activity was determined against Serratia marcescens 1071; outline: as §1
[30] = tested on: Pseudomonas aeruginosa; assay: In vitro antibacterial activity was determined against Pseudomonas aeruginosa 18S/H (Class Id beta-lactamase overproducer); outline: as §1
[31] = tested on: Staphylococcus aureus; assay: In vitro antibacterial activity was determined against Staphylococcus aureus 1059B (inducible, high level beta-lactamase producer); outline: as §2
[32] = tested on: Escherichia coli; assay: Evaluated for the minimum inhibitory concentration against Escherichia coli TEM-1; outline: as §2
[33] = tested on: Enterobacter cloacae; assay: Evaluated for the minimum inhibitory concentration against Enterobacter cloacae P99; outline: as §2
[34] = tested on: Proteus vulgaris; assay: Evaluated for the minimum inhibitory concentration against Proteus vulgaris 1028 BC; outline: as §2

SMILES | MIC [1] [µg/mL] | MIC [2] [µg/mL] | MIC [3] [µg/mL] | MIC [5] [µg/mL] | MIC [7] [µg/mL] | MIC [8] [µg/mL] | MIC [9] [µg/mL] | also measured
CCN1CCN(C(=O)NC(C(=O)N[C@@H]2C(=O)N3C(C(=O)O)=C(COC(=O)c4cn(CC)c5cc(N6CCSCC6)c(F)cc5c4=O)CSC23)c2ccccc2)C(=O)C1=O (some centres not stated) | 0.125 (≈ 0.147 µM) | 0.016 (≈ 0.0188 µM) | 1 (≈ 1.18 µM) | 64 (≈ 75.3 µM) |  |  |  | MIC [4]: 64 µg/mL (≈ 75.3 µM); MIC [6]: 32 µg/mL (≈ 37.7 µM)
CCn1cc(C(=O)OCC2=C(C(=O)O)N3C(=O)[C@@H](NC(=O)/C(=N/OC)c4csc(N)n4)C3SC2)c(=O)c2cc3c(cc21)OCO3 (some centres not stated) |  |  | 4 (≈ 6.09 µM) |  | 128 (≈ 195 µM) | 0.25 (≈ 0.381 µM) | 16 (≈ 24.4 µM) | 
CN1CCN(c2c(F)cc3c(=O)c(C(=O)OCC4=C(C(=O)O)N5C(=O)[C@@H](NC(=O)/C(=N/OC(C)(C)C(=O)O)c6csc(N)n6)C5SC4)cn(CCF)c3c2F)CC1 (some centres not stated) | 0.5 (≈ 0.597 µM) | 0.5 (≈ 0.597 µM) | 4 (≈ 4.78 µM) |  | 8 (≈ 9.56 µM) | 0.5 (≈ 0.597 µM) | > 128 | 
CCn1cc(C(=O)OCC2=C(C(=O)O)N3C(=O)[C@@H](NC(=O)COc4ccccc4)C3SC2)c(=O)c2cc(F)c(N3CCSCC3)cc21 (some centres not stated) | 2 (≈ 2.93 µM) | 4 (≈ 5.86 µM) | 0.5 (≈ 0.732 µM) | 1 (≈ 1.46 µM) | 128 (≈ 187 µM) |  | 64 (≈ 93.7 µM) | MIC [10]: 0.25 µg/mL (≈ 0.366 µM)
CO/N=C(/C(=O)N[C@@H]1C(=O)N2C(C(=O)O)=C(CO)CSC12)c1csc(N)n1 (some centres not stated) |  |  |  |  |  |  |  | MIC [11]: 0.597 µM (≈ 0.247 µg/mL); MIC [12]: 0.0746 µM (≈ 0.0308 µg/mL); MIC [13]: 0.597 µM (≈ 0.247 µg/mL)
CCn1cc(C(=O)OCC2=C(C(=O)O)N3C(=O)[C@@H](NC(=O)/C(=N/OC)c4csc(N)n4)C3SC2)c(=O)c2ccc(C)nc21 (some centres not stated) |  |  | 8 (≈ 12.7 µM) | 4 (≈ 6.37 µM) | > 128 |  | 64 (≈ 102 µM) | 
CN1CCN(c2c(F)cc3c(=O)c(C(=O)OCC4=C(C(=O)O)N5C(=O)[C@@H](NC(=O)/C(=N/OCC(=O)O)c6csc(N)n6)C5SC4)cn(CCF)c3c2F)CC1 (some centres not stated) | 0.5 (≈ 0.618 µM) | 0.5 (≈ 0.618 µM) |  |  | 32 (≈ 39.6 µM) | 0.25 (≈ 0.309 µM) |  | MIC [14]: 1 µg/mL (≈ 1.24 µM); MIC [6]: 4 µg/mL (≈ 4.95 µM)
CCn1cc(C(=O)OCC2=C(C(=O)O)N3C(=O)[C@@H](NC(=O)COc4ccccc4)C3SC2)c(=O)c2ccc(C)nc21 (some centres not stated) |  |  |  |  |  |  |  | MIC [15]: 0.063 µg/mL (≈ 0.109 µM); MIC [16]: < 0.008 µg/mL; MIC [17]: 32 µg/mL (≈ 55.3 µM); MIC [18]: 0.5 µg/mL (≈ 0.864 µM)
CO/N=C(\C(=O)N[C@@H]1C(=O)N2C(C(=O)O)=C(COC(C)=O)CS[C@H]12)c1csc(N)n1 [CEFOTAXIME] | 0.016 (≈ 0.0351 µM) | < 0.008 | 32 (≈ 70.3 µM) |  | 64 (≈ 141 µM) | 16 (≈ 35.1 µM) | 128 (≈ 281 µM) | ED50 [19]: 1.7 mg/kg; MIC [20]: 0.06 µg/mL (≈ 0.132 µM); ED50 [21]: 5.2 mg/kg
CCn1cc(C(=O)O)c(=O)c2cc(F)c(-n3cccc3)cc21 [IRLOXACIN] |  |  |  |  |  |  |  | MIC [22]: 0.125 µg/mL (≈ 0.416 µM); MIC [15]: > 128 µg/mL; MIC [23]: 1 µg/mL (≈ 3.33 µM); MIC [24]: 0.5 µg/mL (≈ 1.67 µM); MIC [16]: 16 µg/mL (≈ 53.3 µM); MIC [25]: 0.5 µg/mL (≈ 1.67 µM); MIC [26]: 2 µg/mL (≈ 6.66 µM); MIC [17]: 64 µg/mL (≈ 213 µM); MIC [27]: 64 µg/mL (≈ 213 µM); MIC [28]: 0.125 µg/mL (≈ 0.416 µM); MIC [29]: 0.5 µg/mL (≈ 1.67 µM); MIC [30]: 64 µg/mL (≈ 213 µM); MIC [31]: 0.125 µg/mL (≈ 0.416 µM)
CCn1cc(C(=O)O)c(=O)c2ccc(C)nc21 [NALIDIXIC ACID] | 128 (≈ 551 µM) | 128 (≈ 551 µM) | 8 (≈ 34.4 µM) | 2 (≈ 8.61 µM) | 128 (≈ 551 µM) |  | 32 (≈ 138 µM) | MIC [32]: 4 µg/mL (≈ 17.2 µM)
CCn1cc(C(=O)O)c(=O)c2cc3c(cc21)OCO3 [OXOLINIC ACID] | > 128 | > 128 | 2 (≈ 7.66 µM) |  | 64 (≈ 245 µM) |  |  | MIC [32]: 0.25 µg/mL (≈ 0.957 µM); MIC [33]: 0.5 µg/mL (≈ 1.91 µM); MIC [34]: 0.063 µg/mL (≈ 0.241 µM); MIC [6]: 4 µg/mL (≈ 15.3 µM)
